Usually MIC stands for the smallest concentration in the dilution series that meets the test's criterion for growth inhibition. Broadly, the kcat is the maximal rate divided by the concentration of active sites. As a reminder, the Ki is the equilibrium dissociation constant of an inhibitor or competing ligand from its target. A higher Ki goes with a looser hold on the target. Broadly, the Km is the concentration of substrate that gives half-maximal velocity. A word on the residual activity: it is the signal under treatment as a percentage of the control signal.

Data on nine molecules can be found in ChEMBL document CHEMBL1212801, “Inhibitor resistance in the KPC-2 beta-lactamase, a preeminent property of this class A beta-lactamase” (Antimicrob Agents Chemother, 2010).

Converted amounts (≈) assume the structure as drawn. The source made the active and inactive calls.

Experiment [1] relates to Escherichia coli. The experiment can be described thus: Antimicrobial activity against Escherichia coli DH10B by CLSI method. The settings on record: K-12 DH10B.
For another experiment, the system named is Klebsiella pneumoniae. The experiment can be described thus: Antimicrobial activity against Klebsiella pneumoniae 1534 harboring beta lactamase KPC-2 by CLSI method. In kind it is functional. In short, it runs like this:
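[…] agar dilution MICs per CLSI, using a Steers replicator spotting 10^4 CFU per spot. For clavulanic acid and sulbactam, ampicillin was fixed at 50 mg/liter while inhibitor was increased. Piperacillin-tazobactam was tested at 8:1. Test inhibitors were held at 4 mg/liter while piperacillin, imipenem or cefotaxime was increased.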

Experiment [2] deals with Escherichia coli str. K-12 substr. DH10B. The experiment can be described thus: Ratio of Kcat to Km for Escherichia coli DH10B beta-lactamase KPC-2. In short, it runs like this: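 Steady-state assay on a diode array spectrophotometer with 10 nM purified KPC-2 and substrates at 5–200 μM, in 10 mM PBS pH 7.4 at room temperature. Spontaneous imipenem hydrolysis was subtracted. Vmax and Km came from a nonlinear least-squares Michaelis-Menten fit.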

For experiment [3] the test system is unchanged. Kind of experiment: (§1) Activity at Escherichia coli DH10B beta-lactamase KPC-2 by diode array spectrophotometry.
Experiment [4] can be described thus: as §1. On the set-up: species or system Escherichia coli str. K-12 substr. DH10B.
Experiment [5] deals with Escherichia coli. The experiment can be described thus: Antimicrobial activity against Escherichia coli DH10B harboring beta lactamase KPC-2 by CLSI method. The note with it: K-12 DH10B.
The subject of experiment [6] is Escherichia coli str. K-12 substr. DH10B. Kind of experiment: Inhibition of Escherichia coli DH10B beta-lactamase KPC-2 assessed as residual activity at 25 to 200 uM after 24 hrs by diode array spectrophotometry.
The test system is the same in experiment [7]. The experiment can be described thus: Ratio of Kinact to Km for Escherichia coli DH10B beta-lactamase KPC-2.
For experiment [8] the test system is unchanged. The experiment can be described thus: Ratio of Kcat to Kinact for Escherichia coli DH10B beta-lactamase KPC-2.
The test system is the same in experiment [9]. Kind of experiment: Km for Escherichia coli DH10B beta-lactamase KPC-2.
The test system is the same in experiment [10]. Kind of experiment: Inhibition of Escherichia coli DH10B beta-lactamase KPC-2 assessed as residual activity at 25 to 200 uM after 24 hrs by diode array spectrophotometry; values are per cent of control.
For experiment [11] the test system is unchanged. The experiment can be described thus: Inhibition of Escherichia coli DH10B beta-lactamase KPC-2 at 0.025 mM by UVD spectroscopy.
Experiment [12] has the same test system. The experiment can be described thus: Inhibition of Escherichia coli DH10B beta-lactamase KPC-2 assessed as residual activity at 25 to 200 uM after 72 hrs by diode array spectrophotometry.

In the case of `CCN1CCN(C(=O)N[C@@H](C(=O)N[C@@H]2C(=O)N3[C@@H]2SC(C)(C)[C@@H]3C(=O)O)c2ccccc2)C(=O)C1=O` [PIPERACILLIN], the MIC in the experiment with Escherichia coli [1] was 2 µg/mL (≈ 3.86 µM); in the experiment with Klebsiella pneumoniae, 1020 µg/mL (≈ 1980 µM); with Escherichia coli [5], 1020 µg/mL (≈ 1980 µM). Moreover, the kcat/Km in experiment [2] was found to be 1.1 µM/s. Further, the kcat in experiment [3] turned out to be 17 s⁻¹. Also, the Ki in experiment [4] came out at 16 µM.

Turning to `C[C@]1(Cn2ccnn2)[C@H](C(=O)O)N2C(=O)C[C@H]2S1(=O)=O`, in experiment [6], the Activity stood at 50%. In addition, in experiment [7], the kinact/Km turned out to be 2500 M⁻¹ s⁻¹. Also, in experiment [8], the kcat/kinact came to 500. Moreover, in experiment [9], the Km was determined as 78.5 µM.

For the molecule `CC1(C)[C@H](C(=O)O)N2C(=O)C[C@H]2S1(=O)=O`, in experiment [6], the Activity is 50%. Besides, the kinact/Km in [7] is 1200 M⁻¹ s⁻¹. Moreover, the kcat/kinact in [8] is 1000. For the same molecule, the Km in [9] was found to be 135 µM.

As to `O=C(O)C1=CSC2/C(=C\c3cc4n(n3)CSC4)C(=O)N12` (stereo not given), the residual activity in experiment [10] came to 20%. Besides, the kinact/Km in [7] amounted to 180000 M⁻¹ s⁻¹. Moreover, in experiment [8], the kcat/kinact is 250. In addition, the Km in experiment [9] came out at 0.06 µM. For the same molecule, the inhibition result in experiment [11] was “Active”.

Turning to `C[C@@H](O)[C@H]1C(=O)N2C(C(=O)O)=C(SCCNC=N)C[C@H]12` [IMIPENEM ANHYDROUS], the MIC against Klebsiella pneumoniae and with Escherichia coli [5] was 8 µg/mL (≈ 26.7 µM) each time. In addition, the kcat/Km in [2] was 1 µM/s. The kcat in experiment [3] worked out at 19 s⁻¹. The molecule also came in with an inhibitory constant (Ki) in experiment [4] of 19 µM.

Turning to `O=C(O)[C@H]1/C(=C/CO)O[C@@H]2CC(=O)N21`, in experiment [12], the Activity is 5%. Besides, the kinact/Km in [7] came to 3600 M⁻¹ s⁻¹. The kcat/kinact in [8] was determined as 2500. In [9], the Km is 8.4 µM.

Regarding `CO/N=C(\C(=O)N[C@@H]1C(=O)N2C(C(=O)O)=C(COC(C)=O)CS[C@H]12)c1csc(N)n1` [CEFOTAXIME], the minimum inhibitory concentration (MIC) worked out at 0.06 µg/mL (≈ 0.132 µM) against Escherichia coli [1], 16 µg/mL (≈ 35.1 µM) in the experiment with Klebsiella pneumoniae and 8 µg/mL (≈ 17.6 µM) in the experiment on Escherichia coli [5]. In [2], the kcat/Km came out at 0.6 µM/s. For the same molecule, the turnover number (kcat) in [3] was determined as 78 s⁻¹. Also, the Ki in experiment [4] stood at 120 µM.

As to `CC1(C)S[C@@H]2[C@H](NC(=O)[C@H](N)c3ccccc3)C(=O)N2[C@H]1C(=O)O` [AMPICILLIN], the values for the minimal inhibitory concentration (MIC) with Escherichia coli [1], in the experiment with Klebsiella pneumoniae and in the experiment on Escherichia coli [5] were 1 µg/mL (≈ 2.86 µM), 8190 µg/mL (≈ 23400 µM) and 4100 µg/mL (≈ 11700 µM), respectively.

Turning to `O=C(Cc1cccs1)N[C@@H]1C(=O)N2C(C(=O)O)=C(/C=C/c3ccc([N+](=O)[O-])cc3[N+](=O)[O-])CS[C@H]12` [NITROCEFIN], the kcat/Km in experiment [2] turned out to be 6.4 µM/s. The kcat in [3] was found to be 30 s⁻¹. Moreover, in [4], affinity was put at a Ki of 5 µM.
